The source made the active and inactive calls. The rule behind the calls is not given here.
Legend:
A549 = test: Antiproliferative activity against human A549 cells after 3 days by MTS assay; format: functional, cell-based; conditions: A549, 72 h
CCRF-CEM [1] = test: Inhibition of DNA synthesis in human CCRF-CEM cells assessed as DNA synthesis level at 5 times IC50 concentration after 24 hrs by BrdU incorporation assay (reference value: 43.39%); format: functional; parameters: scale not given: the % may be the effect or the level left
CCRF-CEM [2] = test: Inhibition of mitosis in human CCRF-CEM cells assessed Ser10 H3 phosphorylation positive cells at IC50 concentration after 24 hrs by flow cytometry relative to total cell population (reference value: 1.36%); format: functional; parameters: scale not given: the % may be the effect or the level left
[3] = Cytotoxicity against human Hep2 cells assessed as reduction in cell viability after 3 days by CellTiter-Glo assay; format: cell-based; conditions: HEp-2 cells
CCRF-CEM [4] = test: Induction of cell cycle arrest in human CCRF-CEM cells assessed as accumulation at subG1 phase at 5 times IC50 concentration after 24 hrs by propidium iodide-staining based flow cytometry (reference value: 3.45%); format: functional
K562 = test: Antiproliferative activity against human K562 cells after 3 days by MTS assay; format: functional, cell-based; conditions: K562, 72 h
HeLa S3 = test: Antiproliferative activity against human HeLaS3 cells after 72 hrs by XTT assay; format: functional, cell-based; conditions: HeLa S3, 72 h
Hepatitis C virus [5] = test: Antiviral activity against Hepatitis C virus genotype 1b infected in human Huh-luc replicon cells after 3 days by luciferase assay; format: functional, organism-based, Hepacivirus hominis; conditions: subtype 1b, 72 h
Adenosine kinase [6] = biological target: T1, Adenosine kinase (Homo sapiens, UniProt P55263); test: Inhibition of recombinant human ADK using [3H]-adenosine as substrate after 20 mins by TLC scanner-based analysis relative to control
T1 sequence (P55263 whole entry): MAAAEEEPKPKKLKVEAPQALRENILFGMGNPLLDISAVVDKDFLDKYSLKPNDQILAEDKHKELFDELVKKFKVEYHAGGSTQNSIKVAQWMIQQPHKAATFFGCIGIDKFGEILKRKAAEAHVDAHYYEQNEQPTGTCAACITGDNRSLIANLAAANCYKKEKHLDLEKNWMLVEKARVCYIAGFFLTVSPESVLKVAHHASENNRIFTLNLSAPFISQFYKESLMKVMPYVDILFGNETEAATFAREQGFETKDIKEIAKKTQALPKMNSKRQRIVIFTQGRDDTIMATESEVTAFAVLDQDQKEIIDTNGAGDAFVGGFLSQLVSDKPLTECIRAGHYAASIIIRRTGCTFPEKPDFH
How it was run: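 ADK inhibition: 50 μM adenosine substrate with 10 μM test compound and 97 ng enzyme, 20 min at 37 °C.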

U2OS = test: Antiproliferative activity against human U2OS cells after 3 days by MTS assay; format: functional, cell-based; conditions: 72 h
MRC5 = test: Antiproliferative activity against human MRC5 cells after 3 days by MTS assay; conditions: MRC5, 72 h
HepG2 = test: Antiproliferative activity against human HepG2 cells after 72 hrs by XTT assay; format: functional, cell-based; conditions: HepG2, 72 h
CCRF-CEM [7] = test: Antiproliferative activity against human CCRF-CEM cells after 3 days by MTS assay; format: functional, cell-based; conditions: 72 h
CCRF-CEM [8] = test: Induction of cell cycle arrest in human CCRF-CEM cells assessed as accumulation at G2/M phase at 5 times IC50 concentration after 24 hrs by propidium iodide-staining based flow cytometry (reference value: 19.22%); format: functional
[9] = Antiproliferative activity against human K562-TAX cells after 3 days by MTS assay; format: functional, cell-based; conditions: 72 h
CCRF-CEM [10] = test: Inhibition of DNA synthesis in human CCRF-CEM cells assessed as DNA synthesis level at IC50 concentration after 24 hrs by BrdU incorporation assay (reference value: 43.39%); format: functional; parameters: scale not given: the % may be the effect or the level left
CCRF-CEM [11] = test: Induction of cell cycle arrest in human CCRF-CEM cells assessed as accumulation at subG1 phase at IC50 concentration after 24 hrs by propidium iodide-staining based flow cytometry (reference value: 3.45%); format: functional
dengue virus type 2 = test: Antiviral activity against Dengue virus 2 Thailand/16681/84 infected in African green monkey Vero cells assessed as inhibition of virus replication incubated for 3 days by fluorescence microscopy; format: functional, organism-based
CCRF-CEM [12] = test: Inhibition of RNA synthesis in human CCRF-CEM cells assessed as RNA synthesis level at IC50 concentration after 24 hrs by BrU incorporation assay (reference value: 49.89%); format: functional; parameters: scale not given: the % may be the effect or the level left
HL-60 = test: Antiproliferative activity against human HL60 cells after 72 hrs by XTT assay; format: functional, cell-based; conditions: HL-60, 72 h
CCRF-CEM [13] = test: Inhibition of mitosis in human CCRF-CEM cells assessed Ser10 H3 phosphorylation positive cells at 5 times IC50 concentration after 24 hrs by flow cytometry relative to total cell population (reference value: 1.36%); format: functional; parameters: scale not given: the % may be the effect or the level left
CCRF-CEM [14] = test: Induction of cell cycle arrest in human CCRF-CEM cells assessed as accumulation at G2/M phase at IC50 concentration after 24 hrs by propidium iodide-staining based flow cytometry (reference value: 19.22%); format: functional
Adenosine kinase [15] = biological target: T1, Adenosine kinase; test: Substrate activity at recombinant human ADK assessed as compound phosphorylation at 50 uM after 20 mins in presence of [3H]-adenosine by UPLC; format: ADME
Human alphaherpesvirus 1 = test: Antiviral activity against human herpesvirus 1 HF infected in African green monkey Vero cells assessed as inhibited virus-induced cytopathic effect incubated for 3 days by XTT assay; format: functional, organism-based
HCT-116 [16] = test: Antiproliferative activity against p53 gene knocked out human HCT116 cells after 3 days by MTS assay; format: functional, cell-based; conditions: HCT-116, 72 h
CCRF-CEM [17] = test: Induction of cell cycle arrest in human CCRF-CEM cells assessed as accumulation at S phase at 5 times IC50 concentration after 24 hrs by propidium iodide-staining based flow cytometry (reference value: 41.08%); format: functional
CCRF-CEM [18] = test: Inhibition of RNA synthesis in human CCRF-CEM cells assessed as RNA synthesis level at 5 times IC50 concentration after 24 hrs by BrU incorporation assay (reference value: 49.89%); format: functional; parameters: scale not given: the % may be the effect or the level left
BJ = test: Antiproliferative activity against human BJ cells after 3 days by MTS assay; conditions: 72 h
Hepatitis C virus [19] = test: Antiviral activity against Hepatitis C virus genotype 2a infected in human Huh-luc replicon cells after 3 days by luciferase assay; format: functional, organism-based, Hepacivirus hominis; conditions: subtype 2a, 72 h
Influenza A virus = test: Antiviral activity against Influenza A virus (A/Mexico/4108/2009(H1N1)) infected in MDCK cells assessed as inhibited virus-induced cytopathic effect incubated for 2 days by XTT assay; format: functional, organism-based
CCRF-CEM [20] = test: Induction of cell cycle arrest in human CCRF-CEM cells assessed as accumulation at S phase at IC50 concentration after 24 hrs by propidium iodide-staining based flow cytometry (reference value: 41.08%); format: functional
Coxsackievirus B3 = test: Antiviral activity against Human coxsackie B3 Nancy infected in human HeLa cells assessed as inhibited virus-induced cytopathic effect incubated for 2 days by XTT assay; format: functional, organism-based
HCT-116 [21] = test: Antiproliferative activity against human HCT116 cells after 3 days by MTS assay; format: functional, cell-based; conditions: HCT-116, 72 h
[22] = Antiproliferative activity against human CEM-DNR-bulk cells after 3 days by MTS assay; conditions: 72 h
Human orthopneumovirus = test: Antiviral activity against Human respiratory syncytial virus A2 infected in Hep2 cells assessed as reduction in virus-induced cytopathic effect incubated for 4 days by CellTiter-Glo viability reagent based assay; format: functional, organism-based
CCRF-CEM [23] = test: Induction of cell cycle arrest in human CCRF-CEM cells assessed as accumulation at G0/G1 phase at IC50 concentration after 24 hrs by propidium iodide-staining based flow cytometry (reference value: 39.70%); format: functional
CCRF-CEM [24] = test: Induction of cell cycle arrest in human CCRF-CEM cells assessed as accumulation at G0/G1 phase at 5 times IC50 concentration after 24 hrs by propidium iodide-staining based flow cytometry (reference value: 39.70%); format: functional

Structure (SMILES)	IC50 (A549) [nM]	Activity (CCRF-CEM [1]) [%]	Activity (CCRF-CEM [2]) [%]	Activity (CCRF-CEM [4]) [%]	IC50 (HeLa S3) [nM]	IC50 (U2OS) [nM]	IC50 (MRC5) [nM]	Activity (CCRF-CEM [8]) [%]	IC50 [9] [nM]	Activity (CCRF-CEM [10]) [%]	Activity (CCRF-CEM [11]) [%]	Activity (CCRF-CEM [12]) [%]	Activity (CCRF-CEM [13]) [%]	Activity (CCRF-CEM [14]) [%]	IC50 (HCT-116 [16]) [nM]	Activity (CCRF-CEM [17]) [%]	Activity (CCRF-CEM [18]) [%]	IC50 (BJ) [nM]	Activity (CCRF-CEM [20]) [%]	IC50 (HCT-116 [21]) [nM]	also measured
COc1ncnc2c1c1c(ccn1C)n2[C@@H]1O[C@H](CO)[C@@H](O)[C@H]1O	> 50000	12.29	1.48	13.86	1530	1300	50000	15.4	> 50000	31.44	3.68	31.19	1.5	17.2	620	36.98	28.3	4500	45.08	360	CC50 at 72 h [3]: > 44400 nM; IC50 (K562): 510 nM; EC50 (Hepatitis C virus [5]): 90 nM; IC50 (Adenosine kinase [6]): > 10000 nM; IC50 (HepG2): 2590 nM; IC50 (CCRF-CEM [7]): 440 nM; Activity (dengue virus type 2): inactive; IC50 (HL-60): 1440 nM; Activity (Adenosine kinase [15]): 47%; Activity (Human alphaherpesvirus 1): inactive; EC50 (Hepatitis C virus [19]): 280 nM; Activity (Influenza A virus): inactive; Activity (Coxsackievirus B3): inactive; IC50 [22]: > 50000 nM; Activity (Human orthopneumovirus): inactive; Activity (CCRF-CEM [23]): 37.73%; Activity (CCRF-CEM [24]): 47.62%
Nc1ncnc2c1c(-c1cccs1)cn2[C@@H]1O[C@H](CO)[C@@H](O)[C@H]1O	13100	10.76	2.09	58.53	20	510	> 50000	28.98	40	3.59	29.83	0.91	0.94	17.23	20	38.71	57.09	> 50000	62.28	20	IC50 [22]: 60 nM; Activity (CCRF-CEM [23]): 20.49%; Activity (CCRF-CEM [24]): 32.31%

From ChEMBL document CHEMBL4330056, “Synthesis and Cytotoxic and Antiviral Profiling of Pyrrolo- and Furo-Fused 7-Deazapurine Ribonucleosides” (J Med Chem, 2018)
